Jurkat NFkB inh: inhibitors of the PMA/ionomycin-induced NF-kB reporter in Jurkat cells; inhibition, % at 4 µM; 330,000 tested, 0.53% active; AID 435003; PMA/ionomycin-induced NF-kB luciferase reporter, luminescence; in the data active = inhibition above about 50%
NR2E3 ag-1: NR2E3 (human) agonism; GST-NR2E3/biotin-RetCOR TR-FRET, 1536-well; inhibition of corepressor binding, % at 4.78 µM; 320,000 tested, 0.12% active; Q9Y5X4; AID 2300;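 active = percent inhibition above the cutoff of mean plus 3 SD of all tested compounds, set per screening campaign, cut at about 20% in these data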;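 note: 0% = DMSO wells and 100% = biotin wells as full block of FRET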
Target sequence (Q9Y5X4 whole entry, looked up): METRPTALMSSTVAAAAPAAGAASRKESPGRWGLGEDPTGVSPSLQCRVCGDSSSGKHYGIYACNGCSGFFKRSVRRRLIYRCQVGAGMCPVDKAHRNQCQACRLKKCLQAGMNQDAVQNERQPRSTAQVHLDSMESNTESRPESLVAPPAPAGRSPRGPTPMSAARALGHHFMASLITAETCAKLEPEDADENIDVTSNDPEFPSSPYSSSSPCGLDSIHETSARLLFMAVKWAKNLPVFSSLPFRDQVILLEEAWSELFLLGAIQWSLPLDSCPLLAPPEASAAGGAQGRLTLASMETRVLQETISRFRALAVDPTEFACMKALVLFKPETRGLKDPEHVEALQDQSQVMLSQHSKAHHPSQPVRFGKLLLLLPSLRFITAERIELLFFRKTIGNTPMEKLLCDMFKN
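Assay system: NR2E3–RetCOR corepressor complex. Quantity: 1.35 nM GST-NR2E3. Buffer or medium: pH 7.5 Tris-based buffer. Reagent: biotinylated RetCOR corepressor at 7 nM final. Schedule: 5 h at 4 °C. Detection: TR-FRET, emission read at 617 and 671 nm. Replicates: one well per compound, singlicate testing.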
miR-122 sensor: miR-122 inhibition in Huh7 cells; Huh7 miR-122 Renilla luciferase sensor, 48 h; neutral wells = 0, positive control = 100; 340,000 tested, 0.3% active; activation (reporter increase), % at 12.5 µM;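 active = mean replicate activation score at least 90 and every replicate individually at or above 90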;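 note: higher luciferase means less miR-122 activity so hits act as miR-122 inhibitors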
697 NFkB inh: lowers PMA/ionomycin-induced NF-kB signal in 697 B cells; 697 B-cell NF-kB luciferase reporter, 16 h; 330,000 tested, 0.33% active; inhibition, % at 4 µM; in the data active = inhibition above about 35%
NR2E3 ag-2: activates human NR2E3 receptor | 360,000 tested, 0.35% active | inhibition of corepressor binding, % at 3.98 µM | CHO-S Gal4-NCOR/VP16-NR2E3 two-hybrid, luciferase;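 active = inhibition above the mean of all tested compounds plus 3 SD, cut at about 70% in these data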;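 note: 0% = DMSO with NR2E3 transfected cells and 100% = cells lacking NR2E3 construct; higher means lower luciferase signal from less NR2E3 corepressor binding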
FGF22 binding: binders of recombinant human FGF22 by thermal shift | 340,000 tested, 1.5% active | activity (Tm shift, normalised), % at 9.99 µM | SYPRO orange fluorescence; percent of sucrose octasulfate shift, DMSO zero;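 active = mean Tm shift, scaled 0 neutral to 100 positive control, at about 1.3% or above, every replicate too, limit read from the data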
Target sequence (Q9HCT0 whole entry, looked up): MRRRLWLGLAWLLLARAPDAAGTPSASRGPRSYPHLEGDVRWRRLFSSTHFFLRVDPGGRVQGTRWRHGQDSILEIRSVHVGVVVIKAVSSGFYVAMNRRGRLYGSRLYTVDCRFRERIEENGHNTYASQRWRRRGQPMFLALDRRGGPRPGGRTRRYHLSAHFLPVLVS
Numbers without * were called inactive; x = not tested or not shown; [ ] = remark or other dose. Most compounds without a hit are left out; they make up all but 2.2% or so of the library.

SMILES | Jurkat NFkB inh | NR2E3 ag-1 | miR-122 sensor | 697 NFkB inh | NR2E3 ag-2 | FGF22 binding
Cc1ccc(C(=O)OCC(=O)NC2CCS(=O)(=O)C2)c(C)c1 (configuration not stated) | -9 | x | x | 1 | -35 | 0
Cn1c(/C=C/c2ccccc2)nc2ccccc2c1=O | -56 | -2 | x | -44 | -25 | 0
O=S(=O)(Nc1ccc(Cl)cn1)c1ccc(Cl)cc1 | 9 | -1 | x | 4 | -25 | 1
C[C@H](CO)N1C[C@H](C)[C@H](CN(C)S(=O)(=O)c2cccs2)OCCCC[C@H](C)Oc2ccc(NS(=O)(=O)c3ccc(Cl)cc3)cc2C1=O | x | x | -14[16.7 µM] | x | x | 1.2*
COc1ccc2c(C)cc(=O)oc2c1 | x | x | -4 | x | -35 | 0
O=S(=O)(NCc1cn2ccsc2n1)c1ccc(Oc2ccccc2)cc1 | 36 | -1 | 0 | -38 | 88* | x
Cc1cc(S(=O)(=O)Nc2ccc(C(=O)NCC3CCCO3)cc2)ccc1F (configuration not stated) | 1 | x | -2 | 6 | 9 | 0
Cc1cc2c(cc1C)N(C(=O)CSc1nncn1C)C(C)(C)c1ssc(=S)c1-2 | 30 | 2 | -5 | -3 | -6 | x
CCCCn1nc2cc(C(=O)NCc3cc(C(F)(F)F)cc(C(F)(F)F)c3)ccc2c1OCC | -5 | 5 | 0 | 7 | 17 | 44*
O=C(Nc1ccc(F)c(Cl)c1)Nc1cnccn1 | 2 | 1 | x | 18 | -12 | 44*
CC(C)c1nc2oc3c(NCC4CCCO4)ncnc3c2c2c1COC(C)(C)C2 (configuration not stated) | x | x | 194* | x | 7 | x
Cc1ccc2nc3c(c(C(=O)OCC(=O)NC4CCS(=O)(=O)C4)c2c1)CCCC3 (configuration not stated) | -13 | 2 | x | -7 | 11 | 43*
COc1ccccc1NC(=O)C(=O)N/N=C/c1ccc([N+](=O)[O-])s1 | x | x | -20 | x | -19 | 44*
CC(C)(C)OC(=O)N1CCC[C@H]1C(=O)NCc1ccc(Cl)cc1Cl | 0 | -1 | x | 1 | 4 | 65*
Cn1cnnc1Sc1cc(N2CCN(S(=O)(=O)c3ccccc3)CC2)ccc1[N+](=O)[O-] | -7 | 8 | 0 | -5 | -1 | 45*
N#C/C(=N\Nc1cc(Cl)cc(Cl)c1)c1nnc2n1CCCCC2 | -10 | 0 | -3 | -13 | -3 | 43*
O=[N+]([O-])c1ccccc1S(=O)(=O)N/C(=N/S(=O)(=O)c1ccccc1)c1ccccc1 | 1 | x | -10 | 0 | 5 | 43*
CCCNC(=O)Nc1ccc2c(c1)C(=O)N(C)[C@H]1CC[C@H](CC(=O)NC)O[C@H]1CO2 | x | x | -27[16.7 µM] | x | x | 0
Cc1csc(SCC(=O)Nc2ccccc2[N+](=O)[O-])n1 | -17 | 5 | x | -35 | -4 | 44*
C[C@@H]1CN([C@H](C)CO)C(=O)c2cc(NC(=O)C3CC3)ccc2O[C@@H]1CN(C)S(=O)(=O)c1ccc(Cl)cc1 | x | x | 43[16.7 µM] | x | x | 0
CN(C)C(=O)COC(=O)c1ccccc1OCC(=O)Nc1ccc(SC(F)F)cc1 | -2 | -1 | -5 | -15 | 12 | x
CCc1nnc(NC(=O)CCC(=O)Nc2ccc(Cl)cc2)s1 | 8 | -2 | x | 1 | -5 | 43*
COc1ccc(OCCSc2nc(C)c(Cc3ccccc3)c(=O)[nH]2)cc1 | 5 | 5 | x | -3 | -13 | 0
CCOC(=O)C1CCN(S(=O)(=O)Cc2ccccc2)CC1 | -4 | 1 | x | -1 | -22 | 0
O=C(CN(C1CCCCC1)S(=O)(=O)c1ccc(Cl)cc1)NCc1cccnc1 | -1 | 3 | 100* | -2 | 5 | x
SMILES | Jurkat NFkB inh | NR2E3 ag-1 | miR-122 sensor | 697 NFkB inh | NR2E3 ag-2 | FGF22 binding
COc1cccc(CC(=O)Nc2ccc(N3CCOCC3)c(S(=O)(=O)Nc3ccccc3OC)c2)c1 | x | x | 129* | x | -4 | 0
CC(=O)Nc1ccc(S(=O)(=O)N2CCN(c3cnn(C)c(=O)c3Cl)CC2)cc1 | -11 | -4 | 1 | -20 | 10 | 43*
COc1ccc(-c2nn(-c3ccccc3)cc2C(=O)OCC(=O)c2ccc(C)c([N+](=O)[O-])c2)cc1 | 7 | -3 | x | 5 | -14 | 43*
COc1ccc(CCN=C(N)C(C)c2ccccc2)cc1OC (configuration not stated) | -6 | 0 | -4 | 13 | -8 | 0
CCC(=O)Nc1ccc2c(c1)C(=O)N(C)C[C@H](OC)[C@@H](C)CN(C(=O)CN1CCOCC1)[C@@H](C)CO2 | x | x | -2[16.7 µM] | x | x | x
O=[N+]([O-])c1ccccc1CN1CCN(Cc2ccccn2)CC1 | -21 | 0 | x | -34 | -24 | 43*
CC(Sc1ccsc1[N+](=O)[O-])C(=O)N1CCN(c2ccccn2)CC1 (configuration not stated) | 1 | 2 | -35 | 15 | -10 | 44*
CO[C@H]1CN(C)C(=O)c2cc(NC(=O)C3CC3)ccc2OC[C@@H](C)N(C(=O)NC(C)C)C[C@H]1C | x | x | x | x | x | 0
COc1ccc(/C(O)=C2/C(=O)C(=O)N(Cc3ccco3)C2c2cccs2)cc1 (configuration not stated) | -32 | 15 | -2 | -35 | -44 | x
C[C@@H]1CN([C@@H](C)CO)C(=O)c2cccc(NS(=O)(=O)c3cn(C)cn3)c2O[C@H]1CN(C)CC1CCCCC1 | x | x | 13[16.7 µM] | x | x | 0
CCNC(=O)C[C@H]1CC[C@@H](NS(=O)(=O)c2ccc(C)cc2)[C@H](CO)O1 | x | x | x | x | x | 0
C[C@@H]1CN([C@H](C)CO)C(=O)c2cccc(NS(=O)(=O)c3cccs3)c2O[C@H]1CN(C)Cc1ccc(C(F)(F)F)cc1 | x | x | 264*[16.7 µM] | x | x | -1
O=C(c1ccco1)N1CCN(Cc2cccc([N+](=O)[O-])c2)CC1 | 3 | -2 | x | 10 | -16 | 44*
C[C@H](CO)N1C[C@H](C)[C@H](CN(C)S(=O)(=O)c2ccc(Cl)cc2)Oc2ccc(NS(=O)(=O)c3ccc(F)cc3)cc2C1=O | x | x | 2[16.7 µM] | x | x | 0
C[C@@H]1CCCCO[C@@H](CN(C)C(=O)Nc2ccc(F)cc2)[C@H](C)CN([C@@H](C)CO)C(=O)c2cc(NC(=O)Nc3ccc(C(F)(F)F)cc3)ccc2O1 | x | x | -5[16.7 µM] | x | x | 1.4*
CCCC(=O)NC(=S)Nc1cccc(-c2nc3ncccc3o2)c1 | 1 | 3 | x | 18 | 7 | 43*
COc1cc(SC)ccc1C(=O)Nc1ncc(C)s1 | -67 | 3 | x | -134 | -48 | 0
COCC(C)n1c(SCC(=O)Nc2cc(C)on2)nc2ccccc2c1=O (configuration not stated) | -2 | x | x | 5 | -1 | x
